# Columns and labels:
# Assay type in all cases: functional
# Escherichia coli [1] = test: Antibacterial activity against Escherichia coli 10-1 after 18 hrs by two fold serial dilution method; conditions: 10-1, 18 h
# Procedure, shortened: (§1)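 Agar two-fold serial dilution in melted Mueller-Hinton agar, final concentrations 128 down to 0.008 μg/mL. Plates inoculated with 10⁴ cfu and incubated at 35 °C for 18 h. MIC taken as the lowest concentration giving no visible growth on the plate.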
# Enterococcus faecalis [2] = test: Ratio of gemifloxacin MIC to compound MIC for Enterococcus faecalis 09-2
# Escherichia coli [3] = test: Antibacterial activity against Escherichia coli 10-2 after 18 hrs by two fold serial dilution method; conditions: 10-2, 18 h; procedure, shortened: as §1
# Pseudomonas aeruginosa [4] = test: Antibacterial activity against Pseudomonas aeruginosa 10-1 after 18 hrs by two fold serial dilution method; conditions: 10-1, 18 h; procedure, shortened: as §1
# Enterococcus faecium [5] = test: Antibacterial activity against Enterococcus faecium 09-4 after 18 hrs by two fold serial dilution method; conditions: 09-4, 18 h; procedure, shortened: as §1
# Staphylococcus aureus [6] = test: Antibacterial activity against methicillin-sensitive Staphylococcus aureus 10-5 after 18 hrs by two fold serial dilution method; conditions: 10-5, 18 h; procedure, shortened: as §1
# Escherichia coli [7] = test: Antibacterial activity against Escherichia coli 09-2 after 18 hrs by two fold serial dilution method; conditions: 09-2, 18 h; procedure, shortened: as §1
# Enterococcus faecium [8] = test: Antibacterial activity against Enterococcus faecium 09-5 after 18 hrs by two fold serial dilution method; conditions: 09-5, 18 h; procedure, shortened: as §1
# Enterococcus faecium [9] = test: Antibacterial activity against Enterococcus faecium 09-3 after 18 hrs by two fold serial dilution method; conditions: 09-3, 18 h; procedure, shortened: as §1
# Staphylococcus aureus [10] = test: Antibacterial activity against methicillin-resistant Staphylococcus aureus 10-4 after 18 hrs by two fold serial dilution method; conditions: 10-4, 18 h
# Procedure, shortened: (§2)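 Agar two-fold serial dilution in melted Mueller-Hinton agar, 128 to 0.008 μg/mL. Plates inoculated with 10⁴ cfu, incubated 35 °C for 18 h. MIC taken as lowest concentration giving no visible growth on the plate.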
# Pseudomonas aeruginosa [11] = test: Antibacterial activity against Pseudomonas aeruginosa 10-3 after 18 hrs by two fold serial dilution method; conditions: 10-3, 18 h; procedure, shortened: as §1
# Enterococcus faecalis [12] = test: Ratio of ciprofloxacin MIC to compound MIC for Enterococcus faecalis 09-2
# Streptococcus pneumoniae = test: Antibacterial activity against Streptococcus pneumoniae 10-1 after 18 hrs by two fold serial dilution method; conditions: 10-1, 18 h; procedure, shortened: as §1
# Staphylococcus aureus [13] = test: Ratio of gemifloxacin MIC to compound MIC for methicillin-resistant Staphylococcus aureus 10-2
# Staphylococcus aureus [14] = test: Ratio of moxifloxacin MIC to compound MIC for methicillin-resistant Staphylococcus aureus 10-2
# [15] = system: Staphylococcus epidermidis; test: Antibacterial activity against methicillin-sensitive Staphylococcus epidermidis 10-2 after 18 hrs by two fold serial dilution method; conditions: 10-2, 18 h; procedure, shortened: as §1
# Staphylococcus aureus [16] = test: Antibacterial activity against methicillin-resistant Staphylococcus aureus 10-3 after 18 hrs by two fold serial dilution method; conditions: 10-3, 18 h; procedure, shortened: as §2
# Staphylococcus aureus [17] = test: Antibacterial activity against methicillin-resistant Staphylococcus aureus 10-1 after 18 hrs by two fold serial dilution method; conditions: 10-1, 18 h; procedure, shortened: as §2
# Staphylococcus aureus [18] = test: Antibacterial activity against Staphylococcus aureus ATCC 25923 after 18 hrs by two fold serial dilution method; conditions: ATCC 25923, 18 h; procedure, shortened: as §1
# Enterococcus faecalis [19] = test: Antibacterial activity against Enterococcus faecalis 09-1 after 18 hrs by two fold serial dilution method; conditions: 09-1, 18 h; procedure, shortened: as §1
# [20] = system: Staphylococcus epidermidis; test: Antibacterial activity against methicillin-resistant Staphylococcus epidermidis 10-1 after 18 hrs by two fold serial dilution method; conditions: 10-1, 18 h; procedure, shortened: as §2
# Staphylococcus aureus [21] = test: Antibacterial activity against methicillin-sensitive Staphylococcus aureus 10-3 after 18 hrs by two fold serial dilution method; conditions: 10-3, 18 h; procedure, shortened: as §1
# Escherichia coli [22] = test: Antibacterial activity against Escherichia coli 09-3 after 18 hrs by two fold serial dilution method; conditions: 09-3, 18 h; procedure, shortened: as §1
# Pseudomonas aeruginosa [23] = test: Antibacterial activity against Pseudomonas aeruginosa ATCC 27853 after 18 hrs by two fold serial dilution method; conditions: ATCC 27853, 18 h; procedure, shortened: as §1
# [24] = system: Staphylococcus epidermidis; test: Antibacterial activity against methicillin-resistant Staphylococcus epidermidis 10-2 after 18 hrs by two fold serial dilution method; conditions: 10-2, 18 h; procedure, shortened: as §2
# Staphylococcus aureus [25] = test: Antibacterial activity against methicillin-sensitive Staphylococcus aureus 10-4 after 18 hrs by two fold serial dilution method; conditions: 10-4, 18 h; procedure, shortened: as §1
# Enterococcus faecium [26] = test: Antibacterial activity against Enterococcus faecium 09-6 after 18 hrs by two fold serial dilution method; conditions: 09-6, 18 h; procedure, shortened: as §1
# Enterococcus faecalis [27] = test: Ratio of moxifloxacin MIC to compound MIC for Enterococcus faecalis 09-2
# Klebsiella pneumoniae [28] = test: Antibacterial activity against Klebsiella pneumoniae 09-2 after 18 hrs by two fold serial dilution method; conditions: 09-2, 18 h; procedure, shortened: as §1
# Staphylococcus aureus [29] = test: Antibacterial activity against methicillin-sensitive Staphylococcus aureus 10-6 after 18 hrs by two fold serial dilution method; conditions: 10-6, 18 h; procedure, shortened: as §1
# Staphylococcus aureus [30] = test: Antibacterial activity against methicillin-sensitive Staphylococcus aureus 10-1 after 18 hrs by two fold serial dilution method; conditions: 10-1, 18 h; procedure, shortened: as §1
# Enterococcus faecalis [31] = test: Antibacterial activity against Enterococcus faecalis 09-2 after 18 hrs by two fold serial dilution method; conditions: 09-2, 18 h; procedure, shortened: as §1
# Staphylococcus aureus [32] = test: Antibacterial activity against methicillin-resistant Staphylococcus aureus 10-2 after 18 hrs by two fold serial dilution method; conditions: 10-2, 18 h; procedure, shortened: as §2
# [33] = system: Staphylococcus epidermidis; test: Antibacterial activity against methicillin-sensitive Staphylococcus epidermidis 10-1 after 18 hrs by two fold serial dilution method; conditions: 10-1, 18 h; procedure, shortened: as §1
# Staphylococcus aureus [34] = test: Ratio of ciprofloxacin MIC to compound MIC for methicillin-resistant Staphylococcus aureus 10-2
# Escherichia coli [35] = test: Antibacterial activity against Escherichia coli 09-1 after 18 hrs by two fold serial dilution method; conditions: 09-1, 18 h; procedure, shortened: as §1
# Klebsiella pneumoniae [36] = test: Antibacterial activity against Klebsiella pneumoniae 10-1 after 18 hrs by two fold serial dilution method; conditions: 10-1, 18 h; procedure, shortened: as §1
# Klebsiella pneumoniae [37] = test: Antibacterial activity against Klebsiella pneumoniae 10-3 after 18 hrs by two fold serial dilution method; conditions: 10-3, 18 h; procedure, shortened: as §1
# Staphylococcus aureus [38] = test: Antibacterial activity against methicillin-sensitive Staphylococcus aureus 10-2 after 18 hrs by two fold serial dilution method; conditions: 10-2, 18 h; procedure, shortened: as §1
# Enterococcus faecium [39] = test: Antibacterial activity against Enterococcus faecium 09-2 after 18 hrs by two fold serial dilution method; conditions: 09-2, 18 h; procedure, shortened: as §1
# Enterococcus faecium [40] = test: Antibacterial activity against Enterococcus faecium 09-1 after 18 hrs by two fold serial dilution method; conditions: 09-1, 18 h; procedure, shortened: as §1
# Escherichia coli [41] = test: Antibacterial activity against Escherichia coli ATCC 25922 after 18 hrs by two fold serial dilution method; conditions: ATCC 25922, 18 h; procedure, shortened: as §1
# Pseudomonas aeruginosa [42] = test: Antibacterial activity against Pseudomonas aeruginosa 10-2 after 18 hrs by two fold serial dilution method; conditions: 10-2, 18 h; procedure, shortened: as §1
# Escherichia coli [43] = test: Antibacterial activity against Escherichia coli 10-3 after 18 hrs by two fold serial dilution method; conditions: 10-3, 18 h; procedure, shortened: as §1
compound,measurement,setting,value
CC1(CN)CN(c2nc3c(cc2F)c(=O)c(C(=O)O)cn3C2CC2)C/C1=N\OCF (racemic),MIC,Escherichia coli [1],64 µg/mL
same,Ratio,Enterococcus faecalis [2],4
same,MIC,Escherichia coli [3],0.125 µg/mL
same,MIC,Pseudomonas aeruginosa [4],0.008 µg/mL
same,MIC,Enterococcus faecium [5],0.06 µg/mL
same,MIC,Staphylococcus aureus [6],0.03 µg/mL
same,MIC,Escherichia coli [7],> 128 µg/mL
same,MIC,Enterococcus faecium [8],16 µg/mL
same,MIC,Enterococcus faecium [9],8 µg/mL
same,MIC,Staphylococcus aureus [10],4 µg/mL
same,MIC,Pseudomonas aeruginosa [11],4 µg/mL
same,Ratio,Enterococcus faecalis [12],64
same,MIC,Streptococcus pneumoniae,0.5 µg/mL
same,Ratio,Staphylococcus aureus [13],2
same,Ratio,Staphylococcus aureus [14],32
same,MIC,[15],64 µg/mL
same,MIC,Staphylococcus aureus [16],4 µg/mL
same,MIC,Staphylococcus aureus [17],4 µg/mL
same,MIC,Staphylococcus aureus [18],0.008 µg/mL
same,MIC,Enterococcus faecalis [19],4 µg/mL
same,MIC,[20],1 µg/mL
same,MIC,Staphylococcus aureus [21],0.25 µg/mL
same,MIC,Escherichia coli [22],32 µg/mL
same,MIC,Pseudomonas aeruginosa [23],0.125 µg/mL
same,MIC,[24],0.5 µg/mL
same,MIC,Staphylococcus aureus [25],0.06 µg/mL
same,MIC,Enterococcus faecium [26],0.06 µg/mL
same,Ratio,Enterococcus faecalis [27],16
same,MIC,Klebsiella pneumoniae [28],128 µg/mL
same,MIC,Staphylococcus aureus [29],0.125 µg/mL
same,MIC,Staphylococcus aureus [30],0.06 µg/mL
same,MIC,Enterococcus faecalis [31],1 µg/mL
same,MIC,Staphylococcus aureus [32],0.25 µg/mL
same,MIC,[33],8 µg/mL
same,Ratio,Staphylococcus aureus [34],64
same,MIC,Escherichia coli [35],64 µg/mL
same,MIC,Klebsiella pneumoniae [36],0.015 µg/mL
same,MIC,Klebsiella pneumoniae [37],0.125 µg/mL
same,MIC,Staphylococcus aureus [38],1 µg/mL
same,MIC,Enterococcus faecium [39],16 µg/mL
same,MIC,Enterococcus faecium [40],16 µg/mL
same,MIC,Escherichia coli [41],0.008 µg/mL
same,MIC,Pseudomonas aeruginosa [42],16 µg/mL
same,MIC,Escherichia coli [43],32 µg/mL

# From ChEMBL document CHEMBL1926550, “Synthesis and antibacterial activity of naphthyridone derivatives containing mono/difluoro-methyloxime pyrrolidine scaffolds” (2012)
